ChEMBL document CHEMBL6177935, “Design and synthesis of novel multi-target tetrabromophthalimides as CBS and Topo-II inhibitors and DNA intercalators” (RSC Med Chem, 2024)
Active and inactive are the calls of the source.

Tests used:
Format in all cases: functional
Conditions in all cases: dose 100.0 µg/ml, pooled result: one value given for 15 cell lines, strains, targets or settings
HNO 97 cell line = assay: Growth inhibition of human HNO 97 cells at 100 ug/ml measured after 48 hrs by SRB assay relative to control
Method in brief: (§1)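 SRB screen on fifteen human cancer lines. Cells seeded at 3×10^3 per well and left 24 h to attach. A single concentration of 100 µg/mL was tested in triplicate wells for 48 h, with 1% v/v DMSO as vehicle control. Cells fixed in 20% TCA, stained with 0.4% SRB and read at 570 nm. Survival fraction = OD treated/OD control.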

HN = assay: Growth inhibition of human HN cells at 100 ug/ml measured after 48 hrs by SRB assay relative to control; method in brief: as §1
MCF7 = assay: Growth inhibition of human MCF7 cells at 100 ug/ml measured after 48 hrs by SRB assay relative to control; method in brief: as §1
MDA-MB-468 = assay: Growth inhibition of human MDA-MB-468 cells at 100 ug/ml measured after 48 hrs by SRB assay relative to control; method in brief: as §1
Caco-2 = assay: Growth inhibition of human Caco-2 cells at 100 ug/ml measured after 48 hrs by SRB assay relative to control; method in brief: as §1
HCT-116 = assay: Growth inhibition of human HCT-116 cells at 100 ug/ml measured after 48 hrs by SRB assay relative to control; method in brief: as §1
HEp-2 = assay: Growth inhibition of human HEp-2 cells at 100 ug/ml measured after 48 hrs by SRB assay relative to control; method in brief: as §1
HepG2 = assay: Growth inhibition of human HepG2 cells at 100 ug/ml measured after 48 hrs by SRB assay relative to control; method in brief: as §1
A-431 = assay: Growth inhibition of human A-431 cells at 100 ug/ml measured after 48 hrs by SRB assay relative to control; method in brief: as §1
A-375 = assay: Growth inhibition of human A-375 cells at 100 ug/ml measured after 48 hrs by SRB assay relative to control; method in brief: as §1
NCI-H1299 = assay: Growth inhibition of human NCI-H1299 cells at 100 ug/ml measured after 48 hrs by SRB assay relative to control; method in brief: as §1
A549 = assay: Growth inhibition of human A549 cells at 100 ug/ml measured after 48 hrs by SRB assay relative to control; method in brief: as §1
PC-3 = assay: Growth inhibition of human PC-3 cells at 100 ug/ml measured after 48 hrs by SRB assay relative to control; method in brief: as §1
FaDu = assay: Growth inhibition of human FaDu cells at 100 ug/ml measured after 48 hrs by SRB assay relative to control; method in brief: as §1
HeLa = assay: Growth inhibition of human HeLa cells at 100 ug/ml measured after 48 hrs by SRB assay relative to control; method in brief: as §1

Measured: growth inhibition (GI)

O=C1CCC(N2C(=O)c3c(Br)c(Br)c(Br)c(Br)c3C2=O)C(=O)O1 (stereo not given)
active: HNO 97 cell line Active; Weak Inhibition Observed | HN Active; Weak Inhibition Observed | MCF7 Active; Weak Inhibition Observed | MDA-MB-468 Active; Weak Inhibition Observed | Caco-2 Active; Weak Inhibition Observed | HCT-116 Active; Weak Inhibition Observed | HEp-2 Active; Weak Inhibition Observed | HepG2 Active; Weak Inhibition Observed | A-431 Active; Weak Inhibition Observed | A-375 Active; Weak Inhibition Observed | NCI-H1299 Active; Weak Inhibition Observed | A549 Active; Weak Inhibition Observed | PC-3 Active; Weak Inhibition Observed | FaDu Active; Weak Inhibition Observed | HeLa Active; Weak Inhibition Observed

CC(=O)N1C(=O)c2c(Br)c(Br)c(Br)c(Br)c2C1=O
active: all assays above

O=C1c2c(Br)c(Br)c(Br)c(Br)c2C(=O)N1c1ccc([Se][Se]c2ccc(N3C(=O)c4c(Br)c(Br)c(Br)c(Br)c4C3=O)cc2)cc1
active: all assays above

CC(=O)N(NC(=S)NN1C(=O)c2c(Br)c(Br)c(Br)c(Br)c2C1=O)C(C)=O
active: all assays above
